Our source for the IC50 and Activity values is ChEMBL document CHEMBL1157793, “Synthesis and antitumor activity of 1,5-disubstituted 1,2,4-triazoles as cis-restricted combretastatin analogues” (J Med Chem, 2010).

One assay deals with HL-60. Description: Antiproliferative activity against human HL60 cells after 72 hrs by MTT assay. It counts as functional, cell-based. The settings on record: HL-60, 72 h. (In general: Formazan colour is commonly taken as a measure of viable cells.)
The test system of another assay is HeLa. Kind of assay: Antiproliferative activity against human HeLa cells after 72 hrs by MTT assay. It counts as functional, cell-based.
In a further assay the test system is A549. Kind of assay: Antiproliferative activity against human A549 cells after 72 hrs by MTT assay. The conditions noted are these: A549, 72 h. Format: functional, cell-based.
For a further assay, the system named is K562. Description: Antiproliferative activity against human K562 cells after 72 hrs by MTT assay. It counts as functional, cell-based. The conditions noted are these: K562, 72 h. A digest of the protocol:
(§1)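 Cells seeded at 8×10^3 per well (Jurkat, HL-60, K562 in RPMI-1640; MCF7, A549, HeLa in DMEM; all with 10% FBS, penicillin/streptomycin), incubated 18 h at 37 °C, 5% CO2, then exposed to compound at varying concentrations in complete medium for 72 h.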

Another assay has as its system MCF7. Kind of assay: Antiproliferative activity against human MCF7 cells after 72 hrs by MTT assay. Format: functional, cell-based. The conditions noted are these: MCF7, 72 h.
Another assay has as its system Jurkat. Description: Antiproliferative activity against human Jurkat cells after 72 hrs by MTT assay. It counts as functional, cell-based. A digest of the protocol:
as §1

For the next assay, the species on record is Bos taurus. Description: Displacement of [3H]colchicine from bovine tubulin at 1 uM. Put shortly:
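[3H]Colchicine binding inhibition measured with reaction mixtures of 1 µM tubulin, 5 µM [3H]colchicine and 1 µM test compound.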
For orientation: Displacement assays read how much labelled ligand stays bound in the presence of the test substance.

The nature of assay [1]: Inhibition of bovine brain tubulin polymerization after 20 mins by turbidimetry. Also on record: species or system Bos taurus. A digest of the protocol:
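Bovine brain tubulin (10 µM) preincubated with varying compound concentrations in glutamate buffer at 30 °C, chilled to 0 °C, 0.4 mM GTP added, then warmed to 30 °C in spectrophotometer; assembly followed by turbidity at 350 nm.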

Take `COc1cccc(-c2ncnn2-c2cc(OC)c(OC)c(OC)c2)c1`: the IC50 in the assay with HL-60, with HeLa, in the assay on A549, in the assay on K562, in the assay on MCF7 and in the assay with Jurkat was over 10 µM each time.

In the case of `COc1ccccc1-c1ncnn1-c1cc(OC)c(OC)c(OC)c1`, the IC50 with HL-60, with HeLa, in the assay with A549, in the assay on K562, with MCF7 and with Jurkat was over 10 µM throughout.

For the compound `COc1cc(-n2ncnc2-c2ccc(Cl)c(Cl)c2)cc(OC)c1OC`, the IC50 in the assay on HL-60, in the assay on HeLa, in the assay on A549, with K562, in the assay with MCF7 and in the assay on Jurkat was over 10 µM throughout.

Consider `COc1cc(-n2ncnc2-c2cccc(F)c2)cc(OC)c1OC`, for which the IC50 with HL-60, with HeLa, in the assay with A549, in the assay with K562, in the assay on MCF7 and in the assay with Jurkat was over 10 µM in each case.

On to `COc1cc(-c2ncnn2-c2cccc(F)c2)cc(OC)c1OC`, for which the IC50 in the assay with HL-60, in the assay on HeLa, with A549, in the assay on K562, with MCF7 and with Jurkat was over 10 µM throughout.

With `COc1ccc(/C=C\c2cc(OC)c(OC)c(OC)c2)cc1O` [COMBRETASTATIN A4], the Activity in the assay listed under Bos taurus came to 87%. Also, the IC50 in the assay on K562 and in the assay with Jurkat was 0.005 µM throughout.

Consider `COc1cc(-n2ncnc2-c2ccc(F)cc2)cc(OC)c1OC`, for which the IC50 in the assay with HL-60, in the assay with HeLa, with A549, in the assay on K562, with MCF7 and in the assay with Jurkat was over 10 µM in each case.

For `COc1cc(-n2ncnc2-c2ccc(Cl)cc2)cc(OC)c1OC`, the IC50 in the assay on HL-60, with HeLa, with A549, in the assay with K562, in the assay with MCF7 and with Jurkat was over 10 µM in each case.

In the case of `COc1cc(-c2ncnn2-c2cccc(N)c2)cc(OC)c1OC`, the IC50 in the assay on HL-60, in the assay with HeLa, in the assay on A549, in the assay with K562, in the assay on MCF7 and with Jurkat was over 10 µM throughout.

`COc1cc(-c2ncnn2-c2ccc(Cl)cc2Cl)cc(OC)c1OC`: the 50% inhibitory concentration (IC50) in the assay with HL-60, with HeLa, in the assay on A549, with K562, in the assay with MCF7 and in the assay on Jurkat was over 10 µM each time.

In the case of `COc1cc(-c2ncnn2-c2ccc(F)cc2)cc(OC)c1OC`, the IC50 with HL-60, with HeLa, in the assay on A549, in the assay on K562, with MCF7 and with Jurkat was over 10 µM throughout.

As to `COc1cc(-n2ncnc2-c2ccc(OC(F)(F)F)cc2)cc(OC)c1OC`, the IC50 in the assay with HL-60, in the assay on HeLa, with A549, with K562, with MCF7 and in the assay with Jurkat was over 10 µM each time.

Regarding `COc1cc(-c2ncnn2-c2cccc([N+](=O)[O-])c2)cc(OC)c1OC`, the IC50 in the assay with HL-60, with HeLa, with A549, in the assay with K562, in the assay with MCF7 and in the assay on Jurkat was over 10 µM in each case.

As to `COc1cc(-c2ncnn2-c2ccc(Cl)cc2)cc(OC)c1OC`, the IC50 with HL-60, in the assay with HeLa, with A549, in the assay on K562, in the assay with MCF7 and with Jurkat was over 10 µM throughout.

For `COc1cc(-n2ncnc2-c2ccc(C)cc2)cc(OC)c1OC`, the IC50 (as a rule, the concentration at which inhibition is half-maximal) in assay [1] is 3.9 µM; in the assay with HL-60 it was 0.09 µM; with HeLa, 0.25 µM; in the assay with A549 it was 1.1 µM; in the assay on K562, over 10 µM; in the assay with MCF7, 0.54 µM. The same compound registered an IC50 in the assay with Jurkat of 0.3 µM. This compound returned an Activity in the assay listed under Bos taurus of 33%.

For `COc1ccc(-n2ncnc2-c2cc(OC)c(OC)c(OC)c2)cc1`, the IC50 in assay [1] is 16 µM; with HL-60, 6.2 µM; in the assay on HeLa, over 10 µM; in the assay with A549, over 10 µM; in the assay on K562, 3.6 µM; in the assay with MCF7, 7.4 µM. The compound also gave an IC50 in the assay on Jurkat of 0.093 µM.

Consider `COc1cc(-n2ncnc2-c2cccc([N+](=O)[O-])c2)cc(OC)c1OC`, for which the IC50 in the assay on HL-60, with HeLa, with A549, with K562, in the assay on MCF7 and with Jurkat was over 10 µM each time.

In the case of `CCOc1cccc(-c2ncnn2-c2cc(OC)c(OC)c(OC)c2)c1`, the IC50 with HL-60, with HeLa, in the assay with A549, with K562, in the assay on MCF7 and in the assay on Jurkat was over 10 µM throughout.

Consider `CCOc1ccccc1-c1ncnn1-c1cc(OC)c(OC)c(OC)c1`, for which the IC50 in the assay on HL-60, with HeLa, with A549, in the assay with K562, in the assay on MCF7 and in the assay on Jurkat was over 10 µM each time.

For the compound `COc1cc(-n2ncnc2-c2ccccc2)cc(OC)c1OC`, the IC50 in the assay with HL-60, in the assay with HeLa, with A549, in the assay on K562, with MCF7 and with Jurkat was over 10 µM each time.

`COc1cc(-c2ncnn2-c2ccc([N+](=O)[O-])cc2)cc(OC)c1OC`: the IC50 in the assay on HL-60, in the assay with HeLa, in the assay on A549, in the assay with K562, in the assay on MCF7 and in the assay on Jurkat was over 10 µM each time.

On to `COc1cc(-n2ncnc2-c2ccc(OC(C)C)cc2)cc(OC)c1OC`, for which the IC50 was 5.1 µM in assay [1]; 0.7 µM in the assay on HL-60; 0.6 µM in the assay on HeLa; over 10 µM with A549; 0.8 µM in the assay with K562; 0.61 µM with MCF7. The compound also yielded an IC50 in the assay on Jurkat of 0.65 µM. The compound further came in with an Activity in the assay listed under Bos taurus of 37%.

On to `COc1cc(-c2ncnn2-c2ccc(Cl)c(Cl)c2)cc(OC)c1OC`, for which the IC50 in the assay with HL-60, with HeLa, in the assay on A549, in the assay with K562, in the assay on MCF7 and with Jurkat was over 10 µM in each case.

As to `COc1cc(-c2ncnn2-c2ccccc2)cc(OC)c1OC`, the IC50 with HL-60, in the assay on HeLa, with A549, in the assay with K562, with MCF7 and in the assay on Jurkat was over 10 µM in each case.

Consider `COc1ccc(-c2ncnn2-c2cc(OC)c(OC)c(OC)c2)cc1`, for which the IC50 was determined as 2.3 µM in assay [1]; 0.12 µM with HL-60; 0.28 µM with HeLa; 0.52 µM in the assay on A549; 0.95 µM in the assay with K562; 0.36 µM in the assay on MCF7. Half-maximal inhibition with Jurkat (IC50) was put at 0.05 µM. In the assay filed under Bos taurus, this compound displayed an Activity of 55%.

With `COc1cc(-n2ncnc2-c2ccc(SC)cc2)cc(OC)c1OC`, the IC50 turned out to be 3.6 µM in assay [1]; 0.5 µM in the assay on HL-60; 0.15 µM in the assay with HeLa; 0.8 µM in the assay on A549; 0.34 µM in the assay with K562; 0.39 µM with MCF7. Moreover, in the assay on Jurkat, the IC50 amounted to 0.05 µM. For the same compound, the Activity in the assay filed under Bos taurus was 38%.

For the compound `COc1cc(-n2ncnc2-c2cccc(Cl)c2)cc(OC)c1OC`, the IC50 in the assay with HL-60, in the assay with HeLa, with A549, in the assay on K562, in the assay on MCF7 and in the assay on Jurkat was over 10 µM in each case.

Regarding `COc1cc(-c2ncnn2-c2ccc(N)cc2)cc(OC)c1OC`, the IC50 in the assay on HL-60, with HeLa, in the assay on A549, in the assay on K562, in the assay with MCF7 and with Jurkat was over 10 µM in each case.
